Screens from PubChem.
Compounds with a hit are over-represented: about 3.6% of the library has one in this group of screens.
STAT3 act: IL-6 driven STAT3 reporter potentiators, primary screen, U3A cells, luciferase, luminescence, MLSCN library; IL-6 STAT3-luciferase reporter; 100% = signal with IL-6 EC80 alone; activation (% of control), % at 5.6 µM; 190,000 tested, 0.91% active;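 active means activation above the screen-wide mean of compound activation plus 3 SD, cut at about 130% in these data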
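Material: human STAT1-deficient U3A cells with stable STAT3-luciferase reporter / Probe or stimulus: IL-6 stimulus at 33 ng/mL final / Schedule: 1 h compound pre-exposure, 6 h IL-6 stimulation, 37 °C / Technique: luminescence / Read-out basis: percent of IL-6-only median luminescence / Control set: IL-6-only high control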
HSF1 inhib: HSF1 inhibitors in luciferase reporter cells, primary screen, cell-based, NIH3T3, luminescence; NIH3T3-HGL HSE-luciferase, MG132-induced, luminescence 8 h; stronger effect = lower value; activity change, negative = inhibition, % at 7.5 µM (by protocol); 300,000 tested, 0.77% active;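 active means more than half of replicate wells show activity change below -50%, luminescence cut by over half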;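 further: luciferase reports HSF-1 transcriptional activity via heat shock element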
PolyA inh: polyadenylation inhibitors in yeast reporter cells, primary screen, luminescence, S. cerevisiae | S. cerevisiae SKY197-pL101 polyadenylation reporter, beta-gal luminescence; efflux-impaired pdr1/pdr3 knockout yeast; score 100 = 6 SD above DMSO | activity score, % at 12 µM | 300,000 tested, 0.02% active | AID 1875, 2009;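 active means lowest replicate activity score at least 50, where 100 means six control SD above control mean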;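 further: yeast exposed to compound for 9 h at 30 °C; higher score means more reporter readthrough which indicates perturbed polyadenylation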
Hsp70 act: Hsp70 transcriptional activators, primary screen, cell-based, HeLa, Hsp70 promoter luciferase, luminescence, 10 µM; 200,000 tested, 0.04% active; HeLa Hsp70 promoter luciferase reporter; scaled: vehicle 0, proteasome-inhibitor control 100%; AID 1203, 2008; activation, % at 10 µM;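 active means activation above the mean across all tested compounds plus 3 SD, cutoff set per campaign, cut at about 5.5% in these data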
PERK inh: block of dimerizer-induced PERK translation repression, primary screen, PERK inhibitor project, CHO PERK-DD cells, SEAP luminescence, HTS; Eukaryotic translation initiation factor 2-alpha kinase 3 (Homo sapiens), Q9NZJ5; CHO PERK-DD fusion, SEAP luminescence translation reporter; inhibition, % at 5.6 µM; 220,000 tested, 0.17% active; AID 1416, 2008;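 active means inhibition above the mean inhibition of all tested compounds plus 3 SD, set separately per screening campaign, cut at about 2.9% in these data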;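 further: PERK kinase domain activated by AP20187 dimerizer at 100 nM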
Target sequence (Q9NZJ5 whole entry, looked up, the tested form may be a part): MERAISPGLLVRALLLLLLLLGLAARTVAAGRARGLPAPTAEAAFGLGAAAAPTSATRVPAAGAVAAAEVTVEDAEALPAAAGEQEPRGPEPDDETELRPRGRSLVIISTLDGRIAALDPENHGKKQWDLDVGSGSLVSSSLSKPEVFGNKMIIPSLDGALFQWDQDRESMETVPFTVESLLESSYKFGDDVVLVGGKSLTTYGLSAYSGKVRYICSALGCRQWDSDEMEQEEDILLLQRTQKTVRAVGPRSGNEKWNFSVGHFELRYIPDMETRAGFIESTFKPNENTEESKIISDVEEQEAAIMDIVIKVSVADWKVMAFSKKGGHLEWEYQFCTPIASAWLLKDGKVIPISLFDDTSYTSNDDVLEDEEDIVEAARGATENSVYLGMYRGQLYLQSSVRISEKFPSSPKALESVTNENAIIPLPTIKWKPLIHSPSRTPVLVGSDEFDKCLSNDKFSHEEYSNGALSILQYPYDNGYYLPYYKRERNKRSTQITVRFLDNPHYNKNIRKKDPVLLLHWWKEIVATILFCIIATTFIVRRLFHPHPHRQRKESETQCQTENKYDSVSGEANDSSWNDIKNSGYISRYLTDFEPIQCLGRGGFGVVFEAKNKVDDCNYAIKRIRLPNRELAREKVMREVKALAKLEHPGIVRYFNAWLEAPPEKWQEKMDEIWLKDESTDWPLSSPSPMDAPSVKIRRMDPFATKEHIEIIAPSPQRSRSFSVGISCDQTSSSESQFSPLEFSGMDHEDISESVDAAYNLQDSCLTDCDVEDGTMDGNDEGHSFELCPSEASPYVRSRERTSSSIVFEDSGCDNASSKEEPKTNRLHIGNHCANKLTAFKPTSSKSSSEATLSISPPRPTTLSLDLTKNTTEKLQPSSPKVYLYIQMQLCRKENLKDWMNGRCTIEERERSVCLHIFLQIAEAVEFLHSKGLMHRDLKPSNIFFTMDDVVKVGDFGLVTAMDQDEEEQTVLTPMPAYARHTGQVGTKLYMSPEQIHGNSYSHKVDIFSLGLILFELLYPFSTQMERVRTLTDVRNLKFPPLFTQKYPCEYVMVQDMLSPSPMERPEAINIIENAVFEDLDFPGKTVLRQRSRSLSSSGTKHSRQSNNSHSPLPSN
AHR activator: AHR activators, primary screen, cell-based, luminescence, luciferase reporter, human. AHR-responsive luciferase reporter cells. Aryl hydrocarbon receptor (Homo sapiens), P35869. activation, % at 5 µM. 320,000 tested, 2.5% active; in the data active means activation above about 47%
Numbers stand for hits; n = inactive; u = inconclusive; x = not tested or not shown.

SMILES	STAT3 act	HSF1 inhib	PolyA inh	Hsp70 act	PERK inh	AHR activator
O=C(O)c1cccc(N/N=C/c2ccc(-c3ccccc3)cc2)c1	n	n	n	n	n	x
Cc1ccccc1C(=O)Nc1nnc(SC(C)C)s1	n	n	n	n	n	n
O=C(CC1NCCc2ccccc21)Nc1ccc(Cl)cc1 (configuration not stated)	133.0	n	n	n	n	75.3
COc1ccccc1Nc1nc2nonc2nc1N1CCC(C)CC1	n	n	n	n	n	n
Cn1c(=O)c(C(=O)NNC(=O)c2ccccc2F)c(O)c2ccccc21	x	n	n	x	x	66.4
Cc1cc(F)ccc1NC(=O)Cn1c(C)csc1=O	x	x	x	x	x	n
O=C(CCCCCCCCN1C(=O)c2ccccc2C1=O)N1CCOCC1	x	n	n	x	n	n
O=C(O/N=C1/CCSc2ccccc21)c1ccc(F)cc1	134.8	n	x	n	n	n
O=c1c2ccccc2oc2cc(C#CC3(O)CCCCC3)ccc12	x	-81	n	x	x	n
Cc1noc(C(=O)Nc2sc3c(c2C#N)CCC3)c1Cl	n	n	n	n	n	47.0
C/C(CCc1ccccc1)=N/NC(=O)C(=O)NCc1ccccc1	n	n	n	n	n	n
Cc1ccc(NC(=O)[C@@H](C)NC(=O)[C@@H]2Cc3ccccc3CN2)cc1	x	-54.9	n	x	x	n
CC(=O)n1cc([C@@H]2C=C(C(=O)NCc3ccccc3)O[C@H](OCc3ccc(CO)cc3)C2)c2ccccc21	x	n	n	x	x	66
CCOc1ccccc1CN1CCN(Cc2[nH]c3ccccc3c2C)CC1CCO (configuration not stated)	n	n	n	n	n	51.4
Cc1cc(C)n2c(SC/C(O)=C(\C#N)c3nc4ccccc4[nH]3)nnc2n1	n	n	n	n	n	n
Cn1cccc1-c1cc(C(=O)N2CCc3c([nH]c4ccccc34)C2c2ccccn2)[nH]n1 (configuration not stated)	n	n	n	n	n	n
CCOC(=O)c1c(C)n(C)c2ccc(OC)c(NC(=O)CN3CCSCC3)c12	n	-91	n	n	n	n
Cc1cccc(CS(=O)(=O)Cc2ccc(C(=O)NCc3cccs3)o2)c1	n	-71	n	n	n	n
Cc1ccccc1-c1noc(-c2ccc(Cl)cc2)n1	n	n	n	n	n	n
CCn1c(C)cs/c1=N\S(=O)(=O)c1ccccc1	x	n	n	x	x	n
Cn1c(Cl)c(C(=O)Nc2ccc(Cl)cc2)c2ccccc21	155	x	x	n	n	57
N#C/C(=C\c1ccc([N+](=O)[O-])cc1)c1nc(C2CC2)cs1	n	n	n	n	n	n
O=S(=O)(c1ccccc1)N1CCN(c2cc(-c3ccccc3)nc3ncnn23)CC1	n	n	n	n	n	n
Cc1noc(NS(=O)(=O)c2ccc(N3Cc4ccccc4C3=O)cc2)c1C	n	-85.0	n	n	3.1	n
COc1ccc2c3n(nc2c1)CCN=C3c1cc(Cl)c(N)c(Cl)c1	x	x	x	x	x	61
SMILES	STAT3 act	HSF1 inhib	PolyA inh	Hsp70 act	PERK inh	AHR activator
O=C(N/N=C\c1cn[nH]c1-c1ccccc1)c1cccs1	n	-74.1	n	n	n	n
CC(=O)N1CCN(c2ccc(NC(=O)c3ccc(F)cc3)cc2)CC1	x	n	n	x	x	x
C=CCn1c(P(=O)(O)c2ccccc2)nc2ccccc21	n	n	n	n	n	n
Cc1cc(C)c(S(=O)(=O)Nc2nnc(C3CCCCC3)s2)c(C)c1	x	n	n	x	x	n
O=C(CN1CCN(Cc2ccccc2)CC1)N/N=C\C=C/c1ccco1	n	-69	n	n	n	n
Cc1c(N2C(=O)CSC2c2ccccc2)c(=O)n(-c2ccccc2)n1C (configuration not stated)	x	n	n	x	n	n
O=C1CCC/C1=C/Nc1ccc2c(c1)OCO2	n	n	n	n	n	72.6
Cc1ccc2c(c1)n([O-])c1c([n+]2=O)CCCC1	n	n	n	n	n	n
C=CCN=c1scc(-c2ccc(F)cc2)n1/N=C/c1ccccn1	n	n	n	n	n	48
O=[N+]([O-])c1ccccc1/C=C/CN1CCN(Cc2ccc3c(c2)OCO3)CC1	x	n	n	x	x	n
O=C(CNC(=S)N(CCCN1CCOCC1)Cc1cccs1)NCc1ccccc1Cl	x	-70.5	n	x	x	n
COc1ccc(CC(C)Nc2cccc(SC)c2)cc1 (configuration not stated)	x	-58.9	n	x	x	x
O=C1c2ccccc2C(=O)N1CCCCN(C(=O)c1cccc([N+](=O)[O-])c1)c1ccc(Cl)cc1	n	n	n	n	n	72
CNc1ccc(Cl)nn1	n	n	n	n	n	n
CS/C(=N\S(=O)(=O)c1cccs1)Nc1ccc(F)c(Cl)c1	n	n	n	n	n	n
CC1CCc2sc(C(=O)N/N=C/c3ccc([N+](=O)[O-])cc3)cc2C1 (configuration not stated)	n	n	n	n	n	65.5
CC(C)/C=C/CN1CCN(CCCc2ccccc2)C(CCO)C1 (configuration not stated)	x	n	n	x	x	n
O=C(NNc1nc2cc3c(cc2s1)OCCO3)c1ccccc1	n	n	n	n	n	74
COc1cc([N+](=O)[O-])ccc1N/C=C/C(=O)c1cccs1	n	n	n	n	n	51
CCOc1ccc(CCN2C(=O)c3ccc(C(=O)O)cc3C2=O)cc1OCC	x	n	n	x	x	n
O=C(CN1C(=O)CCC1=O)Nc1nc(-c2ccc(Cl)s2)cs1	n	n	n	n	n	78
COc1ccc(NC(=O)CCN2CCOCC2)c(OC)c1	n	n	n	n	n	n
COc1ccc(/C=N/NC(=O)CCn2nnc3ccccc32)cc1	x	n	n	x	n	n
Cc1ccccc1NC(=O)NCCCN1CCN(C2CCCCC2)CC1	n	n	u	n	n	n
Cc1ccc(S(=O)(=O)NCCC(=O)N2CCN(S(=O)(=O)c3ccccc3)CC2)cc1C	x	-55.5	n	x	x	n
COc1ccc(CCNC(=O)c2ccc(N(C)S(=O)(=O)c3ccc(C)cc3)cc2)cc1	n	-54.5	x	n	n	n
C/C(=N\N=C(N)N)c1cccc([N+](=O)[O-])c1	n	n	n	n	n	n
CCOc1ccccc1C(=O)Nc1nncs1	n	n	n	n	n	n
